Results as given in the EternaBench riboswitch data.

Tested on: MS2 coat protein
Test: apparent Kd, MS2 coat protein; higher = weaker binding; RNA-MaP array; theophylline 2 mM where present
Summary of the method: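 On Illumina sequencing-chip clusters, designs were transcribed by stalled E. coli RNA polymerase and titrated with SNAP-549-labelled MS2 coat protein (0.7 or 1.5 nM, doubling to 3 µM), without and then with constant ligand, in 100 mM Tris-HCl pH 7.5, 80 mM KCl, 4 mM MgCl2, BSA, DTT, yeast tRNA and Tween-20. Apparent Kd is the median of filtered per-cluster curve fits to green signal normalised to red-channel RNA signal and control-cluster median Fmax.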

[1] = designed as: OFF switch for theophylline, no ligand
[2] = ligand present: theophylline, designed as: OFF switch for theophylline
[3] = designed as: ON switch for theophylline, no ligand
[4] = ligand present: theophylline, designed as: ON switch for theophylline

Sequence	apparent Kd [1] [nM]	apparent Kd [2] [nM]	apparent Kd [3] [nM]	apparent Kd [4] [nM]
ACGAACGAUAGUGAUACCAGACGUACAUGAGGAUCACCCAUGUUGUAAACAUGGUUAAUAGUCCCUUGGCAGCACGAUAAGUUCG	575	499		
ACGACGCAUAGUGAUACCAGUAGAACAUGAGGAUCACCCAUGUCUGUGACGCACCACCUCUGCCCUUGGCAGCACUAUGCGUCAG			22.7	22.9
ACGUCAACCCUUAUGUUGAUGCAAGACGAUACCAGCCUGGAUACAGGCCCUUGGCAGCGUCAACAUGAGGAUCACCCAUGUAAUA			82.8	118
AGACAUGAGGAUCACCCAUGUAGCAUGGAUACCAGAUGUAGAUUAGUCCCUUGGCAGCUGUGGUGAAGUGAUGCAUUGCUCCUAG	63.2	61.6		
AGACAUGAGGAUCACCCAUGUAGUACGGAUACCAGAUCCAGAUGCGUCCCUUGGCAGCUGUAGUACAGCGUUACAUCGCUCGUAG	20.8	32.1		
AGACAUGAGGAUCACCCAUGUAGUACGGAUACCAGAUCCAGAUGUAUCCCUUGGCAGCUGUGGUACAGCGUUGCAACGCUCCUAG	16	15.3		
AGACAUGAGGAUCACCCAUGUAGUACGGAUACCAGAUCCAGAUUUAUCCCUUGGCAGCUGUGGUACAGCGUUGCAACGCUCCUAG	17.5	17.5		
AGCCCUGUACUAGAUACCAGCUACAUGAGGAUCACCCAUGUGCGUCAAGACUGACUGUGUGGCCCUUGGCAGCUGCUCGCAUGUA	146	208		
AGCCUAUUACAUGAGGAUCACCCAUGUGAUACCAGUCAGGAAACUGACCCUUGGCAGCGCAUGAGGAUCACCCAUGCGCGAGGCA	11	11.9		
AGUACUCGAACGGAUACCAGCCGGACAUGAGGAUCACCCAUGUCCUACCAUGUUUCGGUUGGCCCUUGGCAGCCGUUCGUGUACA			425	30.4
AGUGUUAUAACUGAUACCAGACCUUUGCUUAUACAUGAGGAUCACCCAUGUAAAAUGGCGGUCCCUUGGCAGCAGAGAAUACGCA			68	13.2
AUACACCUCGUCCAGGCAAUCUUUAGUGAUACCAGCUAACUCCGUGGCCCUUGGCAGCACAUGAGGAUCACCCAUGUGCGACAUC	11.1	11.8		
AUCGUACCUGAUGAUACCAGCAUGUGAUCGUAACAUGAGGAUCACCCAUGUAAUCAGUGAUGCCCUUGGCAGCAUGAUCGGUACA			97.7	20.5
AUCGUACCUGAUGAUACCAGCAUGUGCUCGUAACAUGAGGAUCACCCAUGUGAUCAGUGAUGCCCUUGGCAGCAUGAUCGGUGCA			169	19.3
AUCGUACCUGGUGAUACCAGCAAUUGCUCGUGACAUGAGGAUCACCCAUGUGACCAGUGAUGCCCUUGGCAGCAUGGUCGGUGCA			68.7	27.2
AUUGGGUUAUCAGAUACCAGACUAUUCUAGACAUGAGGAUCACCCAUGUAUUGGGUUUUCGUCCCUUGGCAGCUGUUAAGUUUAA			167	113
CAAACAUGAGGAUCACCCAUGUAAUCAGAUACCAGUGACGAAAGUCACCCUUGGCAGCUGAGUACAUUAGUUCUAAGGUGUUUGA	44.6	50.2		
GCACCAGGUACGGAUACCAGCUAUAGGUACAUGUCAGGACAUGAGGAUCACCCAUGUGGUAGCCCUUGGCAGCUGUACCUGGUGC	17.4	27.2		
GGUGUAUCCAUCGAUACCAGCCACCACCGAUAGACCACAUGAGGAUCACCCAUGUUGGGUGGCCCUUGGCAGCGGUGGCUGUGCC			317	172
GUCAGUAGAACAGAUACCAGUCAAAGGCUGUGAUCUCAUAACAUGAGGAUCACCCAUGUUGACCCUUGGCAGCUGUGGGCGAGGG	45.2	391		
UACAUGAGGAUCACCCAUGUAUACAUGGAUACCAGCGACAAUGGGCGCCCUUGGCAGCUAGUGGAUGGAGGGUGGCCACAGUACU	70.2	71.8		
UACAUGAGGAUCACCCAUGUAUGAAUAGAUACCAGCGAAAAUAAGCGCCCUUGGCAGCUAGUGAAUAAAGGGUGGGUAAAAUAAU	9.18	19.9		
